Results taken from ChEMBL document CHEMBL1687847, “Three residues in HIV-1 matrix contribute to protease inhibitor susceptibility and replication capacity” (2011).
Calls of active or inactive are those of the source. The rule behind the calls is not given here.

Legend:
[1] = tested on: Human immunodeficiency virus 1; assay: Antiviral activity against 8gpNS with amino acid 116 insertion removed HIV1 infected in HEK293T cells assessed as inhibition of viral replication after 48 hrs by luciferase assay; format: functional, organism-based; conditions: HEK-293T
Outline: (§1)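 Resistance vectors were made by cotransfecting HEK293T cells with a p8.9NSX-derived gag-pol vector carrying the matrix/protease variant, a VSV-G plasmid and a firefly luciferase plasmid. At 16 h, producer cells were reseeded in graded PI concentrations, and vectors were harvested 24 h later to infect fresh HEK293T cells. Luciferase was read 48 h postinfection relative to no-drug controls. EC50 came from linear regression, expressed as fold change versus WT subtype B p8.9NSX, mean of ≥2 experiments.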

[2] = tested on: Human immunodeficiency virus 1; assay: Antiviral activity against HIV1 harboring wild type 8.9NSX with mutant amino acid 116 insertion infected in HEK293T cells assessed as inhibition of viral replication after 48 hrs by luciferase assay; format: functional, organism-based; conditions: HEK-293T; outline: as §1
[3] = tested on: Human immunodeficiency virus 1; assay: Antiviral activity against HIV1 harboring wild type 8.9NSX with gag T81A mutant infected in HEK293T cells assessed as inhibition of viral replication after 48 hrs by luciferase assay; format: functional, organism-based; conditions: HEK-293T; outline: as §1
[4] = tested on: Human immunodeficiency virus 1; assay: Antiviral activity against HIV1 harboring mutant protease with matrix K76R mutant infected in HEK293T cells assessed as inhibition of viral replication after 48 hrs by luciferase assay; format: functional, organism-based; conditions: HEK-293T; outline: as §1
[5] = tested on: Human immunodeficiency virus 1; assay: Antiviral activity against HIV1 harboring mutant protease with matrix Y79F mutant infected in HEK293T cells assessed as inhibition of viral replication after 48 hrs by luciferase assay; format: functional, organism-based; conditions: HEK-293T; outline: as §1
[6] = tested on: Human immunodeficiency virus 1; assay: Antiviral activity against HIV1 harboring mutant protease with matrix A81T mutant infected in HEK293T cells assessed as inhibition of viral replication after 48 hrs by luciferase assay; format: functional, organism-based; conditions: HEK-293T; outline: as §1
[7] = tested on: Human immunodeficiency virus 1; assay: Ratio of EC50 for HIV1 harboring HIV1 harboring wild type 8.9NSX with gag […] and T81A mutant to EC50 for wild type HIV1; format: functional; outline: as §1

Structure (SMILES) | inhibition [1] | inhibition [2] | inhibition [3] | inhibition [4] | inhibition [5] | inhibition [6] | Ratio EC50 [7]
COC(=O)N[C@H](C(=O)N[C@@H](Cc1ccccc1)[C@@H](O)CN(Cc1ccc(-c2ccccn2)cc1)NC(=O)[C@@H](NC(=O)OC)C(C)(C)C)C(C)(C)C | inactive | inactive | inactive | inactive | inactive | inactive | 
CC(C)CN(C[C@@H](O)[C@H](Cc1ccccc1)NC(=O)O[C@H]1CCOC1)S(=O)(=O)c1ccc(N)cc1 [AMPRENAVIR] | inactive | inactive | inactive | inactive | inactive | inactive | 3
CC(C)CN(C[C@@H](O)[C@H](Cc1ccccc1)NC(=O)O[C@H]1CO[C@H]2OCC[C@H]21)S(=O)(=O)c1ccc(N)cc1 [DARUNAVIR] | inactive | inactive |  |  |  |  | 3
CC(C)(C)NC(=O)[C@@H]1CN(Cc2cccnc2)CCN1C[C@@H](O)C[C@@H](Cc1ccccc1)C(=O)N[C@H]1c2ccccc2C[C@H]1O.O [INDINAVIR] | inactive | inactive |  | inactive | inactive | inactive | 3
Cc1cccc(C)c1OCC(=O)N[C@@H](Cc1ccccc1)[C@@H](O)C[C@H](Cc1ccccc1)NC(=O)[C@H](C(C)C)N1CCCNC1=O [LOPINAVIR] | inactive | inactive |  | inactive | inactive | inactive | 3
Cc1c(O)cccc1C(=O)N[C@@H](CSc1ccccc1)[C@H](O)CN1C[C@H]2CCCC[C@H]2C[C@H]1C(=O)NC(C)(C)C [NELFINAVIR] | inactive | inactive | inactive | inactive | inactive | inactive | 3
CC(C)(C)NC(=O)[C@@H]1C[C@@H]2CCCC[C@@H]2CN1C[C@@H](O)[C@H](Cc1ccccc1)NC(=O)[C@H](CC(N)=O)NC(=O)c1ccc2ccccc2n1 [SAQUINAVIR] | inactive | inactive |  |  |  |  | 3
CCC[C@@]1(CCc2ccccc2)CC(O)=C([C@H](CC)c2cccc(NS(=O)(=O)c3ccc(C(F)(F)F)cn3)c2)C(=O)O1 [TIPRANAVIR] | inactive | inactive |  |  |  |  | 3
